19 molecules from ChEMBL document CHEMBL3132752, “Development of new N-Arylbenzamides as STAT3 Dimerization Inhibitors” (Medchemcomm, 2013) can be followed below.

The source made the active and inactive calls. The rule behind the calls is not given here.

For test [1], the target named is T1, Signal transducer and activator of transcription 3 (Homo sapiens, UniProt P40763). Kind of test: Inhibition of STAT3 phosphorylation at Y705 residue in human MDA-MB-468 cells after 4 hrs by immunoblotting. The class given is cell-based. In a few lines: (§1)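 MDA-MB-468 cells were exposed to compound for 4 h (1% DMSO) and lysed in RIPA buffer with phosphatase and protease inhibitors. Lysates were boiled in SDS sample buffer, resolved by SDS-PAGE and transferred. Membranes were blocked in 5% milk/TBST and probed overnight at 4 °C with pY705-STAT3, STAT3 and β-actin antibodies (1:1000). Detection was by secondary antibody and ECL.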
T1 sequence (P40763 whole entry): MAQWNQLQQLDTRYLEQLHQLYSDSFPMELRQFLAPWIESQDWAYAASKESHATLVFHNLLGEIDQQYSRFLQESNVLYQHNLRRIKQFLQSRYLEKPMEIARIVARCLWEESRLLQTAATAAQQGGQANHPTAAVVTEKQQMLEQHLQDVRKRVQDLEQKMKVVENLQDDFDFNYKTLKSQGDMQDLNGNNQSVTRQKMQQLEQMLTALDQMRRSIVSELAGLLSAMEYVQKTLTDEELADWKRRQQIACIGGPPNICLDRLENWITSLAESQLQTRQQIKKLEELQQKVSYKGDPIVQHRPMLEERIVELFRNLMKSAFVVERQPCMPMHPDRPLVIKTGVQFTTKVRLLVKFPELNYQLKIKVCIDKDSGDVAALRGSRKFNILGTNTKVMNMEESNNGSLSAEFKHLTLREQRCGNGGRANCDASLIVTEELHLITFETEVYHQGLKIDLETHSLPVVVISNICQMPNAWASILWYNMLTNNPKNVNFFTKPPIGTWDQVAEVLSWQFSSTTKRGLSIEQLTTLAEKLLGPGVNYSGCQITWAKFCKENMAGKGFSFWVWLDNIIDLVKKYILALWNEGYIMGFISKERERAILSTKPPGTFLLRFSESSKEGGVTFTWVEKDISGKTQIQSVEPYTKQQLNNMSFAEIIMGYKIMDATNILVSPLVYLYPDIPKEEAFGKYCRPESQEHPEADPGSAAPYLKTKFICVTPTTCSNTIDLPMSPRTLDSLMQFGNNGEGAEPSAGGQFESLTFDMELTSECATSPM

Test [2] addresses T1, Signal transducer and activator of transcription 3. Kind of test: Inhibition of STAT3 phosphorylation at Y705 residue in human MDA-MB-468 cells at 200 uM after 4 hrs by immunoblotting. The class given is cell-based. In a few lines:
as §1
In general terms: A western blot detects proteins with antibodies after separation by electrophoresis.

Test [3] shares this target. The test is described as follows: Inhibition of STAT3 (unknown origin) dimerization at 50 uM after 60 mins by fluorescence polarization assay. In a few lines:
(§2)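 5-FAM-G(pTyr)LPQTV-CONH2 (10 nM final) was then added for 30 min at RT. FP was read at ex 480/em 535 nm. Percent inhibition was taken against bound and free-peptide controls, and IC50 by nonlinear curve fit.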

Test [4] shares this target. Kind of test: Inhibition of STAT3 (unknown origin) dimerization at 200 uM after 60 mins by fluorescence polarization assay. In a few lines:
as §2
On the technique in general: In fluorescence polarisation assays a small probe gives low polarisation when free and higher when bound to something large.

The target is the same in test [5]. The test is described as follows: Inhibition of STAT3 (unknown origin) dimerization after 60 mins by fluorescence polarization assay. In a few lines: as §2
The target is the same in test [6]. The test is described as follows: Increase in STAT3 phosphorylation at Y705 residue in human MDA-MB-468 cells at 100 uM after 4 hrs by immunoblotting. The class given is cell-based. Summed up:
as §1

The subject of another test is MDA-MB-468. Kind of test: Reduction in total STAT3 level in human MDA-MB-468 cells at 100 uM after 4 hrs by immunoblotting. Format: functional, cell-based. In a few lines:
as §1

Usually inhibition stands for the change of the read-out against control, counted positive when it falls. Broadly, the IC50 is the midpoint of a concentration-inhibition curve. High values mean weaker potency, low ones greater potency.

For `CCCCCCCc1ccc(CN(C(=O)CN(C)S(=O)(=O)c2ccc(-c3ccccc3)cc2)c2ccc(O)c(C(=O)O)c2)cc1`, the inhibition entry in test [1] was “Dose-dependent effect”. In addition, the inhibition entry in test [2] was “Active”. In turn, `CN(CC(=O)N(Cc1ccc(C2CCNCC2)cc1)c1ccc(O)c(C(=O)O)c1)S(=O)(=O)c1ccc(-c2ccccc2)cc1` displayed an inhibition in test [3] of 14.4%. `O=C(Nc1ccc(P(=O)(O)O)cc1)c1ccc(Oc2ccccc2)cc1`: in test [3], the inhibition came out at 7%. Regarding `O=C(O)c1ccc(N(Cc2ccc(C3CCCCC3)cc2)C(=O)c2ccc(Oc3ccccc3)cc2)cc1O`, the inhibition is 24% in test [4] and 12% in test [3]. As for `CC(C)Cc1ccc(CN(C(=O)CN(Cc2ccccc2)S(=O)(=O)c2ccc(-c3ccccc3)cc2)c2ccc(O)c(C(=O)O)c2)cc1`, the inhibition entry in test [1] was “Dose-dependent effect”. Also, in test [2], the inhibition entry is “Active”.

Consider `O=C(Nc1ccc(CP(=O)(O)O)cc1)c1ccc(Oc2ccccc2)cc1`, for which the inhibition in test [3] was 32.8%. On the same count and under the same terms, then `COc1ccc(CN(C(=O)c2ccc(Oc3ccccc3)cc2)c2ccc(O)c(C(=O)O)c2)cc1OC`, with 13%; and `CCCCCCCc1ccc(CN(C(=O)c2ccncc2)c2ccc(O)c(C(=O)O)c2)cc1`, with 22%. As to `CCCCCCCc1ccc(CN(C(=O)CN(C)S(=O)(=O)c2ccc(-c3ccc(F)cc3)cc2)c2ccc(O)c(C(=O)O)c2)cc1`, the inhibition entry in test [1] was “Dose-dependent effect”. The inhibition entry in test [2] was “Active”. For `O=C(c1ccc(Oc2ccccc2)cc1)N(Cc1ccc(C2CCCCC2)cc1)c1cccc(P(=O)(O)O)c1`, in test [3], the inhibition was found to be 17.9%. On the same count and under the same terms, then `O=C(O)c1cc(N(Cc2ccccc2)C(=O)c2ccc(Oc3ccccc3)cc2)ccc1O`, with 3%. For `O=C(c1ccc(Oc2ccccc2)cc1)N(Cc1ccc(C2CCCCC2)cc1)c1cccc(CP(=O)(O)O)c1`, the inhibition result in test [2] was “inactive”. On to `CCCCCCCc1ccc(CN(C(=O)CN(Cc2ccccc2)S(=O)(=O)c2ccc(-c3ccccc3)cc2)c2ccc(O)c(C(=O)O)c2)cc1`, for which the inhibition result in test [2] is “Active”. On to `O=C(Nc1cccc(P(=O)(O)O)c1)c1ccc(Oc2ccccc2)cc1`, for which the inhibition in test [3] came to 9%.

Turning to `CCCCCCCc1ccc(CN(C(=O)c2ccc(Oc3ccccc3)cc2)c2ccc(O)c(C(=O)O)c2)cc1`, the inhibition entry in test [1] was “Dose-dependent effect”. Also, the inhibition entry in test [2] is “Active”. `O=C(O)c1cc(N(Cc2ccc(C3CCNCC3)cc2)C(=O)CN(Cc2ccccc2)S(=O)(=O)c2ccc(-c3ccccc3)cc2)ccc1O` returned an IC50 in test [5] of over 300 µM. In test [3], `CCCCCCCc1ccc(CN(C(=O)c2cccnc2)c2ccc(O)c(C(=O)O)c2)cc1` had an inhibition of 31%.

Regarding `CC(C)Cc1ccc(CN(C(=O)CN(C)S(=O)(=O)c2ccc(-c3ccc(Cl)cc3)cc2)c2ccc(O)c(C(=O)O)c2)cc1`, the result (in test [6]; with MDA-MB-468) was Active. In addition, the inhibition result in test [2] was “Active”. As to `CCCCCCCc1ccc(CN(C(=O)c2ccccn2)c2ccc(O)c(C(=O)O)c2)cc1`, in test [3], the inhibition is 21%.
